# Test results reported in ChEMBL document CHEMBL1146147, “Study on synthesis and biological activity of a galactosylated piperazinyl porphyrin” (Bioorg Med Chem Lett, 2006).
# Key:
# [1] = Anticancer activity against human MCG cells by MTT assay; format: functional; conditions: read-out: ID50 (the source's name)
# Summary of the method: (§1)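 MTT assay of human tumour cell lines (Bel-7404 liver, MCG stomach, HNE1 nasopharyngeal carcinoma) run in the absence of light. ID50 is taken as the concentration giving 50% cell death, in ug/ml.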
# BEL-7404 tumor cell line [2] = experiment: Anticancer activity against human Bel7404 cells by MTT assay; format: functional; conditions: read-out: ID50 (the source's name); summary of the method: as §1
# [3] = Anticancer activity against human HNE1 cells by MTT assay; format: functional; conditions: read-out: ID50 (the source's name); summary of the method: as §1
# [4] = Anticancer activity against human MCG cells with irradiation at 6.25 ug/ml after 18 hrs by MTT assay; format: functional
# Summary of the method: (§2)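 Human tumour cells (Bel-7404, MCG, HNE1) incubated 18 h with compound at 6.25 ug/ml at 37 °C in air with 5% CO2. Cells irradiated at 650 nm, 20 J/cm²; parallel wells kept unirradiated. Cell death rate read by MTT.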
# [5] = Partition coefficient of the compound; format: ADME; conditions: octanol/water
# Summary of the method: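 Compound distributed between the two non-miscible solvents octanol and water. Reported as the octanol/water partition ratio.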
# BEL-7404 tumor cell line [6] = experiment: Anticancer activity against human Bel7404 cells with irradiation at 6.25 ug/ml after 18 hrs by MTT assay; format: functional; summary of the method: as §2
# [7] = Anticancer activity against human HNE1 cells at 6.25 ug/ml after 18 hrs by MTT assay; format: functional
# Summary of the method: (§3)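 Human tumour cells (Bel-7404 liver, MCG stomach, HNE1 nasopharyngeal) exposed to compound in solution for 18 h at 37 °C under air with 5% CO2, either kept in the dark or irradiated at 650 nm, 20 J/cm². Viability read by MTT; activity reported as percent cell death.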
# [8] = Anticancer activity against human MCG cells at 6.25 ug/ml after 18 hrs by MTT assay; format: functional; summary of the method: as §3
# BEL-7404 tumor cell line [9] = experiment: Anticancer activity against human Bel7404 cells at 6.25 ug/ml after 18 hrs by MTT assay; format: functional; summary of the method: as §3
# [10] = Anticancer activity against human HNE1 cells with irradiation at 6.25 ug/ml after 18 hrs by MTT assay; format: functional; summary of the method: as §2
SMILES,IC50 [1],IC50 (BEL-7404 tumor cell line [2]),IC50 [3],Activity [4],Ratio [5],Activity (BEL-7404 tumor cell line [6]),Activity [7],Activity [8],Activity (BEL-7404 tumor cell line [9]),Activity [10]
O=C([C@H](O)[C@@H](O)[C@H](O[C@@H]1O[C@H](CO)[C@H](O)[C@H](O)[C@H]1O)[C@H](O)CO)N1CCNCC1 [GALACTOSYLATEDPIPERAZINE],> 50 µg/mL,> 50 µg/mL,> 50 µg/mL,–,–,–,–,–,–,–
O=C([C@H](O)[C@@H](O)[C@H](O[C@@H]1O[C@H](CO)[C@H](O)[C@H](O)[C@H]1O)[C@H](O)CO)N1CCN(c2ccc(-c3c4nc(c(-c5ccc(N6CCN(C(=O)[C@H](O)[C@@H](O)[C@H](O[C@@H]7O[C@H](CO)[C@H](O)[C@H](O)[C@H]7O)[C@H](O)CO)CC6)cc5)c5ccc([nH]5)c(-c5ccc(N6CCN(C(=O)[C@H](O)[C@@H](O)[C@H](O[C@@H]7O[C@H](CO)[C@H](O)[C@H](O)[C@H]7O)[C@H](O)CO)CC6)cc5)c5nc(c(-c6ccc(N7CCN(C(=O)[C@H](O)[C@@H](O)[C@H](O[C@@H]8O[C@H](CO)[C@H](O)[C@H](O)[C@H]8O)[C@H](O)CO)CC7)cc6)c6ccc3[nH]6)C=C5)C=C4)cc2)CC1,35 µg/mL,29 µg/mL,33 µg/mL,96%,18,96%,19%,19%,19%,96%
O=c1[nH]cc(F)c(=O)[nH]1 [FLUOROURACIL],–,–,–,–,–,–,29%,29%,29%,–
Nc1ccc(-c2c3nc(c(-c4ccc(N)cc4)c4ccc([nH]4)c(-c4ccc(N)cc4)c4nc(c(-c5ccc(N)cc5)c5ccc2[nH]5)C=C4)C=C3)cc1,24 µg/mL,33 µg/mL,28 µg/mL,–,42,–,–,–,–,–
